Insulin prom inh: inhibitors of insulin promoter-driven GFP, primary screen, imaging, TRM-6 cells (human fetal islet line), eGFP reporter, cell count; inhibition, % at 2 µM; AID 1273, 2008; actives 0.9% (n = 130,000); reporter expression induced with tamoxifen;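 active = inhibition above the mean plus 3 SD, with well images judged a real hit on visual review, cut at about 60% in these data, passing the limit was not always enough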
HSV augment: enhancers of HSV replication in host cells, fold increase, host cell viability | AID 1956, 2009 | maximum fold increase | actives 0.005% (n = 220,000) | HSV replication augmentation in cells; in the data active = maximum fold increase above about 1.5; tested in PC3 cells
MT stabilizer: microtubule stabilizers in HeLa cells, primary screen, imaging, high-content imaging; HeLa tubulin immunostaining HCS, 24 h; share of cells brighter than vehicle mean+2SD; % tubulin-high responders, % at 10 µM; actives 0.83% (n = 200,000);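 active = plate Z-score above 3 for both tubulin-high and condensed-nucleus cell shares, with cell loss under 80%, at 10 µM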;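 also: anti alpha tubulin signal scored within the nucleus-defined area of each cell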
ROMK mod: ROMK potassium channel modulators, primary screen, cell-based, thallium flux, MLSMR library. actives 2% (n = 130,000). B-score at 10 µM. AID 1918, 2009. Tet-inducible ROMK, thallium flux fluorescence; actives lie on both sides. ATP-sensitive inward rectifier potassium channel 1 (Homo sapiens), P48048;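 active = signal ratio slope over the read window, or its plate-corrected B-score, at least 3 SD from the plate mean, either direction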;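 also: B-score of the F/F0 ratio slope over 7 to 12 s after thallium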
Target sequence (P48048 whole entry, looked up): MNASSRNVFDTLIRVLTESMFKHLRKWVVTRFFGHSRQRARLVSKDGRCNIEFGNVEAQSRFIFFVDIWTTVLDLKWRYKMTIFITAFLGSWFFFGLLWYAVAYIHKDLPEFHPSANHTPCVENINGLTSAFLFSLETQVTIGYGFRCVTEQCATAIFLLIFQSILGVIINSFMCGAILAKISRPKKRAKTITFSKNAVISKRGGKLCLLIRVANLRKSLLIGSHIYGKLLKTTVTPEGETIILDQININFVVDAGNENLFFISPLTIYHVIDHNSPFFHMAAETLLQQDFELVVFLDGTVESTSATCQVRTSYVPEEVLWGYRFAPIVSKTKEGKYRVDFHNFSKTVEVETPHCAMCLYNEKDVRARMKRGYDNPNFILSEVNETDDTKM
bCat nuc transl: modulators of beta-catenin nuclear translocation, primary screen, imaging, HeLa cells, immunofluorescence, high-content; actives 0.3% (n = 190,000); nuclear translocation activity, % at 5 µM;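 active = nuclear translocation activity above 50% at 5 µM, with a well cell count of 50 or more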;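 also: per-cell ratio of nuclear to cytoplasmic median beta-catenin stain intensity; plate controls were DMSO negative control for no effect and GSK-3 inhibitor IX positive control for full effect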
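Test system: HeLa cells, endogenous beta-catenin; Compound: single 5 µM dose plus 0.02–20 µM confirmation series; Times: compound exposure 24 h at 37°C; Signal: fluorescence imaging of beta-catenin antibody stain plus DAPI; Read-out: % activation, nuclear-to-cytoplasmic median beta-catenin signal ratio per cell.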
Active calls of the source: *; i = inactive; . = no result given. Only some compounds are listed: those with a hit (about 2.4% of all), similar ones and a draw of the others.

SMILES	Insulin prom inh	HSV augment	MT stabilizer	ROMK mod	bCat nuc transl
CN(C)S(=O)(=O)c1cccc(NC(=O)c2ccc3nccnc3c2)c1	.	i	.	.	0
CC1=C(C(=O)OC2CCCCC2)C(c2ccc(C)o2)C2=C(CCCC2=O)N1 (stereo unspecified)	.	i	5	-0.68	0
CCOc1ccccc1NC(=S)N(CCC(C)C)C1CCN(C(C)=O)CC1	-5	i	4	-0.096	0
CCNC(=O)Nc1ccc(OC)cc1OC	.	i	5	.	-4
COc1cccc(C(=O)N/N=C/C(Br)=C/c2ccccc2)c1	.	i	23*	.	60*
CCOC(=O)C1CCCN(CC(=O)c2c[nH]c3ccc(C)cc23)C1 (stereo unspecified)	.	i	.	.	0
CC[C@@H](C)[C@@H](C(=O)N1CCNCC1)n1cc(CCC(=O)O)nn1	.	i	3	.	-2
O=C(Nc1ccc2c(c1)OCO2)c1ccc(NC2CC2)c([N+](=O)[O-])c1	-3	i	28*	0.0018	8
CCOc1ncccc1C(=O)N1CCN(C(=O)c2ccccc2)CC1	37	i	3	-0.14	0
COc1ccc(CC(=O)NCc2nc(-c3ccccc3)no2)cc1	.	i	3	-0.044	0
CCCCC(=O)NC(=S)Nc1nnn(CCC)n1	0	i	3	.	0
CC(=O)O[C@]1(C(C)=O)CC[C@H]2[C@@H]3C=C(Cl)C4=CC(=O)[C@@H]5C[C@@H]5[C@]4(C)[C@H]3CC[C@@]21C	.	i	.	.	.
CCOC(=O)c1[nH]c2c(c1C)C(=O)CC(c1ccc(F)cc1)C2 (stereo unspecified)	-414	i	9	.	76*
c1ccc(NCc2nc(-c3ccccc3)no2)cc1	80*	i	2	.	.
c1ccc(CCNc2ccnc3cc4ccccc4cc23)cc1	-238	i	31*	-1.3	2
CCCCC(=O)Nc1nc(C)c(-c2csc(Nc3cc(OC)ccc3OC)n2)s1	-2	i	52*	.	39
CC(c1ccccc1)N1CCc2[nH]c(=S)[nH]c(=O)c2C1 (stereo unspecified)	91*	i	2	-0.0031	0
N#Cc1cn(-c2ccccc2)nc1C(=O)c1ccccc1	-8	i	2	0.24	62*
O=C(O)c1ccc(CNC(=O)c2ccc(C(F)(F)F)cc2)cc1	73*	i	2	0.34	0
Cc1cccnc1NC(=O)c1ccccc1NC(=O)C(C)(C)C	-69	i	5	0.24	-5
C#CCOC(=O)c1ccc(-n2cncn2)nc1	6	i	1	0.78	.
Cc1ccc(N/C(N)=N/c2nc3c(c(=O)[nH]2)CCCC3)c(C)c1	0	i	20*	.	10
C=C1C(=O)[C@@]23[C@H](O)C[C@@H]4C(C)(C)CC[C@H](O)[C@@]4(C)[C@@H]2CC[C@@H]1[C@H]3O	-105	i	25*	-2.9	.
Cc1nn(-c2ccccc2)c(C)c1/C=N/NC(=O)c1cc(-c2ccccc2)n[nH]1	-125	i	14*	.	80*
C=CCN(CC=C)S(=O)(=O)c1ccc2nc(NC(=O)C3CCCO3)sc2c1 (stereo unspecified)	31	i	3	-0.0012	0
SMILES	Insulin prom inh	HSV augment	MT stabilizer	ROMK mod	bCat nuc transl
Cc1ccc(OCC(=O)N/N=C\c2c(C)n(C)c3ccccc23)c([N+](=O)[O-])c1	.	i	47*	1.6	3
COc1ccc(CCNC(=O)C(NS(=O)(=O)c2ccc3c(c2)CCN3C(C)=O)C(C)C)cc1OC (stereo unspecified)	.	i	3	0.33	0
COCCCN=C1NN=C(c2cc(C)n(-c3ccccc3F)c2C)CS1	.	i	19*	1.7	92*
COc1ccccc1-n1cc(CN2CCCC(CO)(Cc3cccc(Cl)c3)C2)cn1 (stereo unspecified)	.	i	1	.	1
COC(=O)c1ccccc1NC(=O)NCc1c(C)nn(C)c1C	-13	i	3	0.11	1
Cc1ccc2c(C)nc(/N=C(\N)NC(=O)N3c4ccccc4Sc4ccccc43)nc2c1	80*	i	4	1.4	0
O=C(NCCc1ccccn1)C(F)(F)C(F)(F)C(F)(F)C(F)(F)C(F)(F)C(F)F	.	i	2	-0.3	2
N/C(=N\c1nc2c(c(=O)[nH]1)CCCC2)Nc1ccccc1	14	i	4	-1.8	-2
CC(=O)N1c2ccccc2C2(O)N=C(C)SC12 (stereo unspecified)	24	i	1	-0.23	-3
CC1CCC(n2c(=S)[nH]c3ccccc3c2=O)CC1 (stereo unspecified)	80*	i	2	.	.
CCSc1nnc(NC(=O)C(C)(C)C)s1	77*	i	2	.	.
O=C(OCCCCN1C(=O)c2ccccc2C1=O)c1ccc(Br)o1	79*	i	3	.	3
COc1ccc(Br)cc1CNC(=O)Cc1c(C(=O)O)[nH]c2ccc(Cl)cc12	.	i	3	0.018	-1
Cc1cccc(C)c1NC(=O)CNCC(=O)N(C)C	-67	i	2	0.62	-1
O=C(CCN1C(=O)C2C3C=CC(C3)C2C1=O)N1CCN(c2ccc(F)cc2)CC1 (stereo unspecified)	.	i	5	.	-1
O=C(CN1CCN(c2ccccc2)CC1)Nc1ccccc1C(F)(F)F	88*	i	3	.	0
Cc1ccccc1NCC(=O)N/N=C/C(Br)=C/c1ccccc1	17	i	26*	-0.46	4
COC(=O)C1=C2SC(C)C(=O)N2C(N)=C(C#N)C1c1ccc(OC)c(OC)c1 (stereo unspecified)	82*	i	5	.	-3
Cc1ccc2nc(N3C(=O)C(O)=C(C(=O)c4ccco4)C3c3cccs3)sc2c1 (stereo unspecified)	30	i	4	-2.6*	-4
Cc1cc(C(F)(F)F)n(-c2nc(C(=O)N/N=C/c3ccc(F)cc3)cs2)n1	-29	i	49*	.	.
CCOc1ccccc1OCC(=O)N/N=C(\C)Cc1ccc(OC)cc1	-293	i	15*	0.79	4
CCOc1ccccc1CN1CCN(Cc2ccc(C)o2)CC1CCO (stereo unspecified)	.	i	1	-0.018	-1
Cc1ccc(/C=N/NC(=O)c2n[nH]c3c2CCCC3)cc1	.	i	.	.	58*
Cc1ccc(C(=O)N2CCN(Cc3ccc4c(c3)OCO4)CC2)cc1[N+](=O)[O-]	.	i	4	2.8	4
COc1ccc(S(=O)(=O)N2CCOCC2)cc1NC(=O)COC(=O)C1COc2ccccc2O1 (stereo unspecified)	21	i	2	0.056	0
O=C(N/N=C/c1cccs1)c1n[nH]c2c1CCCC2	.	i	.	0.76	0
O=C(NC1CCCCC1)C(c1ccccn1)N(C(=O)c1csnn1)C1CCCCC1 (stereo unspecified)	.	i	1	0.93	1

Screening results as filed in PubChem.
